This is an account of results in the RNAGym collection of RNA variant scans (doi:10.1126/science.aae0568).

Variants at the floor of the assay were thinned out.

Sequences and labels used below:
B1: tRNA (parent)
chain: GUUCCGUUGGCGUAAUGGUAACGCGUCUCCCUCCUAAGGAGAAGACUGCGGGUUCGAGUCCCGUACGGAACG

The data set covers variants of B1. The data set can be described thus: yeast fitness relative to wild type (ratio to wild type); higher = fitter; tRNA-Arg(CCU), competitive growth, 37 C, YPD. The procedure, abridged: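 Variants of the tRNA-Arg(CCU) gene were chemically synthesised with a 3% per-site mutation rate across 69 sites and placed at the native genomic locus in Saccharomyces cerevisiae. Six parallel replicates of the pooled strains were competed in YPD at 37°C for 24 hours, and gene amplicons from the start and end populations were read by 100-nucleotide paired-end sequencing. Darwinian fitness relative to wild type was derived from changes in genotype frequencies. Genotypes required ≥ 100 starting reads, and estimates < 0.5 were set to 0.5.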
Turning to GUUCCGUUGGCGUAAUGGUAACGCGUCUCCCUCCUUAGGAGAAGACUGCGGGUUCGAGUCCCCUACGGAACG, the yeast fitness is at most 0.5.

As to GUUCCGUUGGCGUAAUGGUAACGCGUCUCCCUCCUACGGAGAAGACUGCGGGUUCGAGUCCCGUGCGUAACG, the yeast fitness is 0.801.

As for GUUCCGUUGGCGUAAUGGUAACGCGUCUCCCUCCUACGGAGAAGGCUGCGGGUUCGAGUCCCGUACGGAACG, the yeast fitness was found to be 0.818.

On to GUUCCGUUGGCGUAAUGGUAACGCGUCUCCCUCCUACGGAGAAGACUGCGGGUUCGAGUCCCGUCCGGAACG, for which the yeast fitness was 0.797.

GUUCCGUUGGCGUAAUGGUAACGCGUCUCCCUCCUACGGUGAAGACUGCGGCUUCGAGUCCCGUACGGGACG: the yeast fitness was at most 0.5.

For the variant GUUCCGUUGGCGUAAUGGUAACGCGUCUCCCUCCUACGGAGAAGUCUGCGCGUUCGAGUCCCGUACGGAACG, the yeast fitness was at most 0.5.

For the variant GUUCCGUUGGCGUAAUGGUAACGCGUCUCCCUCCUACGGAGAUGACCGCGGGUUCGAGUCCCGUACGGUACG, the yeast fitness turned out to be 0.688.

As for GUUCCGUUGGCGUAAUGGUAACGCGUCUCCCUCCUUAGGAGAAGACUGCGGGUUCGAGCCCGGUACGGAACG, the yeast fitness is at most 0.5.

With GUUCCGUUGGCGUAAUGGUAACGCGUCUCCCUCCUUAGGAGAAGACUGCGGGUUCGAGGCCCGUUCGGAACG, the yeast fitness is at most 0.5.

With GUUCCGUUGGCGUAAUGGUAACGCGUCUCCCUCCUACGGAGAAGAGUGCGGGUUCGAGUCCGGUACGGAACG, the yeast fitness amounted to 0.654.

For the variant GUUCCGUUGGCGUAAUGGUAACGCGUCUCCCUCCUACGGAGCAGACUGCGGGUUCGAGUCCCGUACGGAACG, the yeast fitness turned out to be 0.922.

Take GUUCCGUUGGCGUAAUGGUAACGCGUCUCCCUCCUUAGGAGAAGACUGCGCGCUCGAGUCCCGUACGGAACG: the yeast fitness was at most 0.5.

On to GUUCCGUUGGCGUAAUGGUAACGCGUCUCCCUCCUACGGAGUAGACUGAGGGUUCGAGUCCCGUUCGGAACG, for which the yeast fitness stood at 0.609.

Take GUUCCGUUGGCGUAAUGGUAACGCGUCUCCCUCCUACGGGGAAGACUGCGGCUUCGAGCCCCGUUUGGAACG: the yeast fitness is at most 0.5.

For the variant GUUCCGUUGGCGUAAUGGUAACGCGUCUCCCUCCUUAGGAGAAGACUGCGGGUUCCAGUCCCGUACGGUACG, the yeast fitness was determined as 0.669.

As for GUUCCGUUGGCGUAAUGGUAACGCGUCUCCCUCCUACGGAGAUGACUGCGGGUUCGAGUCCCGUUCGGAACG, the yeast fitness was found to be 0.651.

Take GUUCCGUUGGCGUAAUGGUAACGCGUCUCCCUCCUACGGAGAAGACUGCGGGUUCGAGUCCCGUACGGAACG: the yeast fitness was 0.913.

Consider GUUCCGUUGGCGUAAUGGUAACGCGUCUCCCUCCUUAGGAGAAGACUGCGGGUUCAAGUCCCGUACGGUACG, for which the yeast fitness was at most 0.5.

Turning to GUUCCGUUGGCGUAAUGGUAACGCGUCUCCCUCCUACGGAGAAGGCUGGGGGUUCGAGUCCCGUACGGAACG, the yeast fitness is 0.578.

In the case of GUUCCGUUGGCGUAAUGGUAACGCGUCUCCCUCCUUAGGAGAAGACUGCGGGGUCGAGUCCCGUACGGUACG, the yeast fitness was at most 0.5.

GUUCCGUUGGCGUAAUGGUAACGCGUCUCCCUCCUACGGAGAAGACUGCGGGUUCGUGUCCCGUACGGAACG: the yeast fitness was 0.633.

As for GUUCCGUUGGCGUAAUGGUAACGCGUCUCCCUCCUUAGGAGAAGACUGCGGAUUCGAGUACCGUACGGAACG, the yeast fitness was at most 0.5.

With GUUCCGUUGGCGUAAUGGUAACGCGUCUCCCUCCUUAGGAGAAGACUGCGGAUUCGAGUGCCGUACGGAACG, the yeast fitness was at most 0.5.

GUUCCGUUGGCGUAAUGGUAACGCGUCUCCCUCCUACGGAGACGACUGCGGGUUCGAGUCCCGUUCGGAACG: the yeast fitness was found to be 0.537.

Take GUUCCGUUGGCGUAAUGGUAACGCGUCUCCCUCCUUAGGAGAAGACUGCGGAUUCGAGUCCCCUACGGAACG: the yeast fitness is 0.558.

As to GUUCCGUUGGCGUAAUGGUAACGCGUCUCCCUCCUUAGGAGAAGACCGCGGCUUCGAGUCCCGUACGGAACG, the yeast fitness was at most 0.5.

For GUUCCGUUGGCGUAAUGGUAACGCGUCUCCCUCCUUAGGAGAAGACGGCGGGUUCGAGUCACGUACGGAUCG, the yeast fitness was at most 0.5.

As to GUUCCGUUGGCGUAAUGGUAACGCGUCUCCCUCCUUAGGAGAAGACUGCGGGUCCGAGUCCCGUACGGAACG, the yeast fitness was determined as 0.559.

Regarding GUUCCGUUGGCGUAAUGGUAACGCGUCUCCCUCCUUAGGAGAAGACUGCGGGUUCGAGUCCCGUACCGAACG, the yeast fitness is 0.602.

As to GUUCCGUUGGCGUAAUGGUAACGCGUCUCCCUCCUUAGGAGAAGACUGCGGGUUCGAGUCCCGUACAGAACG, the yeast fitness amounted to 0.63.

Regarding GUUCCGUUGGCGUAAUGGUAACGCGUCUCCCUCCUACGGAGCAGAAUGCGGGUUCGAGUCCCGUACGGAACG, the yeast fitness worked out at 0.948.

For the variant GUUCCGUUGGCGUAAUGGUAACGCGUCUCCCUCCUUAGGAGAAGACAGCGGGUUCGAGUCCCGUACGGAACG, the yeast fitness came out at 0.697.

Regarding GUUCCGUUGGCGUAAUGGUAACGCGUCUCCCUCCUUAGGAGAAGACUGCGGGUUCAAGUCCCGUAUGGAACG, the yeast fitness is at most 0.5.

As to GUUCCGUUGGCGUAAUGGUAACGCGUCUCCCUCCUUAGGAGAAGACUGCGGGUUCGAGUCCCGCACGGAACG, the yeast fitness was determined as 0.581.

On to GUUCCGUUGGCGUAAUGGUAACGCGUCUCCCUCCUACGGGGAAGACUGCGGGUUCGAGUCCCGUACGGAACG, for which the yeast fitness was 0.716.

Regarding GUUCCGUUGGCGUAAUGGUAACGCGUCUCCCUCCUACGGAGAGGACUGCGGGUUCGAGUCCCGUACGGAACG, the yeast fitness amounted to 0.988.

Regarding GUUCCGUUGGCGUAAUGGUAACGCGUCUCCCUCCUACGGAGACGACUGCGGGUUCGAGUCCCGUACGGAACG, the yeast fitness amounted to 0.931.

Regarding GUUCCGUUGGCGUAAUGGUAACGCGUCUCCCUCCUACGGAGAUGACUGCGGGUUCGAGUCCCGUACGGAACG, the yeast fitness was 0.992.
